mIAP act: activators of mouse IAP, primary screen, biochemical, luminescence, uHTS. intestinal alkaline phosphatase [Mus musculus]. muIAP, CDP-Star luminescence, 30 min; hits give high values; 1 = vehicle-only enzyme signal, 0 = enzyme-free wells. actives 0.24% (n = 330,000). activation factor at 10 µM;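 active = activation factor of at least 2 at 20 µM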
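System: Mouse IAP enzyme | Also added: CDP-Star substrate | Dosing: Compounds dispensed in DMSO | Schedule: 30 min enzyme-substrate-compound incubation at room temperature | Technique: Chemiluminescence readout | Control set: DMSO-only wells and no-enzyme negative control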
bIAP inhibitor: bovine intestinal alkaline phosphatase inhibitors, primary screen, selectivity assay for TNAP inhibitor project, biochemical, bovine IAP, CDP-star luminescence; alkaline phosphatase, intestinal [Bos taurus]; purified bovine IAP, 30 min; inhibition, % at 20 µM; 190,000 tested, under 10 active;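 active = over 50% inhibition of intestinal alkaline phosphatase at 20 µM in the single-dose screen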
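test system = bovine IAP enzyme | medium = DEA buffer 100 mM, pH 9.8, with MgCl2 1.0 mM, ZnCl2 0.02 mM | detection = luminescence | dosing = single compound dose of 20 µM, 2% DMSO final | incubation = 30 min reaction at room temperature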
hIAP activ: human IAP activators, primary screen, biochemical, luminescence, uHTS | activation factor at 10 µM | purified human IAP, CDP-Star luminescence, 30 min; hits give high values; 1 = vehicle-only enzyme, 0 = enzyme-free background | actives 0.16% (n = 330,000);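 active = activation factor of the enzyme at least 2-fold when tested at 20 µM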
Target sequence (P09923 whole entry, looked up): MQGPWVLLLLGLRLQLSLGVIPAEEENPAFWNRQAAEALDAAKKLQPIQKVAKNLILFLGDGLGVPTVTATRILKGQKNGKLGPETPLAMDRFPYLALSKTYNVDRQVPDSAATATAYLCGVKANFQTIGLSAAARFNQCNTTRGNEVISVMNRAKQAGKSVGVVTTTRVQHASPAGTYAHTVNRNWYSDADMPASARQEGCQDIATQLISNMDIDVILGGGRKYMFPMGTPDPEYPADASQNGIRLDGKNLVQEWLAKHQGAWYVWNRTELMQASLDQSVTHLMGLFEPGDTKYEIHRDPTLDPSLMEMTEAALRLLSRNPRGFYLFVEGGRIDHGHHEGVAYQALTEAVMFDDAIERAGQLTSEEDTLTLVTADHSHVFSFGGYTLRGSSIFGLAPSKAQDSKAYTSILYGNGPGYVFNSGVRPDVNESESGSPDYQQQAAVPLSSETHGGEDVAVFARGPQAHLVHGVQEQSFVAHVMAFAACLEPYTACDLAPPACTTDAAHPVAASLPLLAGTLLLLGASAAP
mIAP block: inhibitors of mouse IAP, primary screen, biochemical, luminescence, uHTS; intestinal alkaline phosphatase [Mus musculus]; purified mouse IAP, CDP-Star luminescence, 30 min; inhibition, % at 10 µM; actives 0.2% (n = 330,000); AID 2806, 2010;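 active = inhibition of at least 40% at 10 µM in the primary screen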;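 note: plate controls were DMSO with enzyme for no effect and no enzyme wells for full effect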
hIAP block: human IAP inhibitors, primary screen, biochemical, luminescence, uHTS; Intestinal-type alkaline phosphatase (Homo sapiens), P09923; actives 0.12% (n = 330,000); purified IAP, CDP-Star luminescence, 30 min; inhibition, % at 10 µM; AID 2544, 2010;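 active = inhibition reaching a set limit with compound at 10 µM in the primary screen, cut at about 35% in these data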;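 note: plate controls were DMSO wells with enzyme for no effect and no-enzyme buffer wells for full effect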
bIAP act: bovine intestinal alkaline phosphatase activators, primary screen, biochemical, bovine IAP, CDP-star luminescence; actives 0.17% (n = 200,000); activation factor at 20 µM; purified bovine IAP, 30 min; hits give high values; fold of DMSO-control signal, blank-subtracted; AID 1016, 2008;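 active = activation factor of 2 or more at 20 µM, a signal rise over negative controls twice the positive control's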
mIAP inh confirm: inhibitors of mouse IAP, confirmation, biochemical, luminescence, single concentration; shares compounds with mIAP block; purified mouse IAP, CDP-Star luminescence, 30 min; inhibition, % at 10 µM; actives 4.7% (n = 11,000); AID 434971, 2010;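 active = inhibition of at least 40% at 10 µM in either of the two replicates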;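 note: plate controls were DMSO wells with enzyme for no effect and buffer wells lacking enzyme for full effect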
* = called active by the depositor; i = inactive; . = no result shown. Sampled rows, rich in hits. Any-hit rate of the full collection: about 0.77%.

SMILES	mIAP act	bIAP inhibitor	hIAP activ	mIAP block	hIAP block	bIAP act	mIAP inh confirm
CCCCn1c(=O)[nH]c(=O)c2c(C(=O)OCC)cc(-c3ccc(OC(F)F)cc3)nc21	1	13	1.1	0	-13	0.9	.
O=C(CCCOc1ccc(Br)cc1)Nc1nnc(C2CC2)s1	1.1	.	1	-6	-2	.	.
Cc1ccc(NS(=O)(=O)c2ccc3[nH]c(=O)oc3c2)cc1Cl	0.8	.	0.93	20	8	.	.
CC(C)S(=O)(=O)c1cnc(-c2ccccn2)nc1N	0.99	.	1.2	1	-16	.	.
Cn1cccc1/C=C1\SC(=S)N(Nc2ccccc2)C1=O	0.6	.	1.2	40*	-20	.	50*
Cc1ccc(CN2C(=O)C3CCCN3c3ccc(S(=O)(=O)N4CCOCC4)cc32)cc1 (configuration not stated)	0.93	-3	1	7	-2	1	.
O=C(O)c1cc(-c2ccco2)[nH]n1	0.31	-3	1.1	69*	-5	1	68*
O=S(=O)(c1cccc2nsnc12)N1CCNCC1	0.93	.	0.95	7	5	.	.
N#Cc1ccccc1NC(=O)COC(=O)CCc1ccccc1	0.94	.	0.98	6	2	.	.
C=CCN1C(=O)C(CC(=O)O)SC1=Nc1ccc(C)cc1 (configuration not stated)	1.1	12	1	-10	-3	0.9	.
COc1ccc(N=C2NC(=O)/C(=C\c3ccco3)S2)cc1	0.6	-7	0.99	40*	1	1.1	59*
CC(=O)c1sc(C(=O)O)c(-c2ccco2)c1-c1ccco1	0.45	.	0.96	55*	4	.	64*
C#CCOCCOCCOCCNc1nc(N2CCN(C(=O)CCCCCCCCCCNC(=O)[C@H]([C@@H](C)CC)n3cc(CCCCCN)nn3)CC2)nc(N2CCN(C(=O)CCCCCCCCCCNC(=O)[C@@H]([C@H](C)O)n3cc(C)nn3)CC2)n1	2.1*	.	1	-113	-2	.	-310
Cc1ccccc1NC1=NC2(CCCC2)N=C(N)N1	0.97	-6	0.98	3	2	1.1	.
Cc1ccc(/C=C/C2=Cc3c(sc(NC(=O)CSc4n[nH]c(N)n4)c3C#N)C(C)(C)C2)o1	0.53	12	1.2	47*	-16	0.9	51*
Cc1cc(OC(C)C(=O)NCc2ccccn2)c2c(C)c(C)c(=O)oc2c1 (configuration not stated)	1.1	.	1.2	-9	-21	.	.
O=C(O)c1cc(O)ccc1NC(=O)c1cccc2ccccc12	0.89	.	1	11	-1	.	.
O=C(Nc1ccc(CN2CCCCC2)cc1)Nc1ccccc1Cl	1.6	-54	0.96	-60	4	1.5	.
Cc1ccc(NC(=O)CNC(=O)Cc2cccc3ccccc23)c(O)c1	0.9	.	0.86	10	14	.	.
Cc1cc(C)n(CCCN2CCC(C(=O)Nc3cccc(-c4cccc(F)c4)c3)CC2)n1	3.5*	.	1	-250	0	.	-202
Cc1noc(C)c1S(=O)(=O)N(C)C[C@H]1Oc2ccc(NC(=O)NC(C)C)cc2C(=O)N([C@H](C)CO)C[C@@H]1C	1.2	.	1.1	-23	-14	.	.
CC(=O)c1cccc(NC(=O)C2CCCN(S(=O)(=O)c3ccc(F)cc3)C2)c1 (configuration not stated)	1	13	1.1	-3	-14	0.9	.
Cc1ccc(S(=O)(=O)Nc2ccc(O)c(Sc3ncn[nH]3)c2)cc1	0.5	1	1	50*	-4	1	65*
CSCCC(NC(=O)c1ccc(Cl)c([N+](=O)[O-])c1)C(=O)N1CCN(C/C=C/c2ccccc2)CC1 (configuration not stated)	0.95	.	1.1	5	-7	.	.
O=C(Nc1ccc(Cl)c(Cl)c1)Nc1ccc(Br)cc1F	3.5*	-10	0.95	-253	5	1.1	-124
SMILES	mIAP act	bIAP inhibitor	hIAP activ	mIAP block	hIAP block	bIAP act	mIAP inh confirm
CCOc1cc(/C=C2\SC(=S)N(Nc3ccccc3)C2=O)ccc1O	0.56	6	1.1	44*	-12	0.9	47*
COc1ccc(C2=NOC(Cn3nc(-c4ccccc4)cc3C(=O)NCc3cccc(Br)c3)C2)cc1 (configuration not stated)	3.8*	.	1.1	-276	-10	.	-112
CC(=O)NN1C(=O)/C(=C\c2ccc(O)cc2)SC1=S	0.72	.	0.68	28	32	0.5	.
COc1ccc2[nH]c3c(c2c1)CCN1C(=O)C(CC(=O)NC/C=C(\C)CCC=C(C)C)C[C@H](C(=O)N(C(C)C)C(C)C)[C@@]31C (some centres not stated)	2.2*	.	.	-116	.	.	-100
CCCC(C(=O)NCCC(C)C)N(Cc1ccccc1Cl)C(=O)c1snc(C(N)=O)c1N (configuration not stated)	1	.	1.1	-2	-6	.	.
N#CC1=C(S)N(c2ccccc2)C(c2ccc(-c3ccc(Cl)c(Cl)c3)o2)NC1=O (configuration not stated)	0.83	.	0.78	17	22	.	.
O=C(/C=C/c1ccco1)NC(=S)Nc1ccccc1O	0.55	-6	0.89	46*	11	1.1	54*
O=C(N/N=C/c1cc(Cl)cc([N+](=O)[O-])c1O)c1ccccc1NS(=O)(=O)c1cccs1	0.59	.	1.2	41*	-22	.	44*
Cc1nc(S/C(=C/c2ccc(-c3ccc(C(=O)O)cc3)o2)C(=O)O)n[nH]1	0.55	.	1.4	45*	-41	.	45*
O=C(Nc1ccc(F)c(Cl)c1)C1CC(=O)n2c(nc3ccccc32)N1 (configuration not stated)	2.8*	-30	1.9	-182	-89	1.3	-142
O=c1[nH]c(O)c(/C=C2\C=Nc3ccc(Br)cc32)[nH]1	0.99	.	1.1	1	-11	.	.
CCCCn1c(N)c(N(CCOC)C(=O)COC(=O)COc2ccc(CC)cc2)c(=O)[nH]c1=O	1	.	0.98	0	2	.	.
CCCCOc1ccc(NC2=NC3(CCCCC3)N=C(N)N2)cc1	4.8*	-365	0.98	-376	2	4.6*	-453
O=C(N/N=C/c1ccc([N+](=O)[O-])o1)c1ccccc1NS(=O)(=O)c1cccs1	0.47	.	1.2	53*	-17	.	62*
Cc1ccc(S(=O)(=O)N2CCC(C(=O)Nc3ccc(S(=O)(=O)N4CCCC4)cc3)CC2)cc1	1.7	.	1.1	-67	-5	.	.
O=C1c2cc(O)c(O)cc2S(=O)(=O)C1c1ccccc1 (configuration not stated)	0.49	.	0.94	51*	6	.	62*
O=C(NCc1ccccc1)c1onc(CS(=O)(=O)c2ccc(Cl)cc2)c1C(=O)NCc1ccccc1	0.88	.	1	12	-4	.	.

Assay outcomes from PubChem BioAssay.
